Test results as given in paper PMC10193422 (ACS Omega, 2023).
Values after ≈ are worked out from the molar mass of the structure shown.

Columns and labels:
Candida albicans SC5314 = test: MIC, CLSI broth microdilution; assay type: cell-based; details: SC5314, 24 h, read-out: MIC C. alb SC5314
In short: (§1)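 CLSI broth microdilution (M27-A3 and M60). Strains are kept frozen in YPD with 40% glycerol, passaged twice on Sabouraud dextrose agar at 30 °C, then grown overnight in YPD at 30 °C with shaking. Test compound is dissolved in DMSO, serially diluted in growth medium, inoculated, and incubated at 30 °C. Candida spp. are read at 24 h, C. glabrata at 48 h and C. neoformans at 72 h. MIC is the first well with ≥50% growth reduction versus the drug-free well.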

Candida tropicalis 2718 = test: MIC, CLSI broth microdilution; assay type: cell-based; details: Candida tropicalis, 2718, 24 h, read-out: MIC C. tro 2718
In short: as §1

[1] = tested on: Cryptococcus neoformans H99; test: MIC, CLSI broth microdilution; assay type: cell-based; details: H99, 72 h, read-out: MIC C. neo H99
In short: as §1

[2] = tested on: Aspergillus fumigatus 7544; test: MIC, CLSI broth microdilution; assay type: cell-based; details: Aspergillus fumigatus, 7544, 48 h, read-out: MIC A. fum 7544
In short: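 Mould MIC by CLSI broth microdilution (M27-A3 and M60). The strain comes from a frozen YPD/40% glycerol stock. Test compound is dissolved in DMSO and serially diluted in growth medium. Wells are inoculated and incubated at 35 °C for 48 h. MIC is the first well with ≥50% growth reduction versus the drug-free control.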

C. auris 789 = test: MIC against drug-resistant C. auris clinical isolate; assay type: cell-based, Candida auris; details: Candidozyma auris, 789, 24 h, read-out: MIC C. aur 789
C. auris 791 = test: as above; assay type: cell-based, Candida auris; details: Candidozyma auris, 791, 24 h, read-out: MIC C. aur 791
C. auris 887 = test: as above; assay type: cell-based, Candida auris; details: Candidozyma auris, 887, 24 h, read-out: MIC C. aur 887
C. auris 888 = test: as above; assay type: cell-based, Candida auris; details: Candidozyma auris, 888, 24 h, read-out: MIC C. aur 888
C. auris D12 = test: as above; assay type: cell-based, Candida auris; details: Candidozyma auris, D12, 24 h, read-out: MIC C. aur D12
C. auris BS12372 = test: as above; assay type: cell-based, Candida auris; details: Candidozyma auris, BS12372, 24 h, read-out: MIC C. aur BS12372
[3] = tested on: sterol composition in C. albicans SC5314; test: Sterol composition analysis by GC-MS; assay type: cell-based, Candida albicans; details: compounds at 0.008 μg/mL, FLC at 8 μg/mL
Candida albicans = details: cited from earlier work
Hemolysis assay = assay type: cell-based; details: rabbit, rabbit red blood cell suspension

Row | Structure (SMILES) | MIC (Candida albicans SC5314) [µg/mL] | MIC (Candida tropicalis 2718) [µg/mL] | MIC [1] [µg/mL] | MIC [2] [µg/mL] | MIC (C. auris 789) [µg/mL] | MIC (C. auris 791) [µg/mL] | MIC (C. auris 887) [µg/mL] | MIC (C. auris 888) [µg/mL] | MIC (C. auris D12) [µg/mL] | MIC (C. auris BS12372) [µg/mL] | ergosterol content in treated cells [3] | MIC against Candida albicans (Candida albicans) [µg/mL] | hemolysis at 1 h, 32 μg/mL (Hemolysis assay) [%] | hemolysis at 1 h, 64 μg/mL (Hemolysis assay) [%]
1 | OC(Cn1cncn1)(Cn1cncn1)c1ccc(F)cc1F [FLC, fluconazole] | 0.25 (≈ 0.816 µM) | < 0.125 | 8 (≈ 26.1 µM) | > 64 | > 64 | > 64 | > 64 | > 64 | > 64 | > 64 | almost completely depleted | – | – | –
2 | CC[C@@H]([C@H](C)O)n1ncn(-c2ccc(N3CCN(c4ccc(OC[C@@H]5CO[C@@](Cn6cncn6)(c6ccc(F)cc6F)C5)cc4)CC3)cc2)c1=O [POS, posaconazole] | < 0.008 | < 0.008 | < 0.008 | 0.125 (≈ 0.178 µM) | – | – | – | – | – | – | – | – | – | –
3 | O[C@@](Cn1cnnn1)(c1ccc(F)cc1F)C(F)(F)c1ccc(-c2ccc(OCC(F)(F)F)cc2)cn1 [OTC, oteseconazole] | < 0.008 | < 0.008 | < 0.008 | > 64 | 2 (≈ 3.79 µM) | 8 (≈ 15.2 µM) | 4 (≈ 7.58 µM) | 8 (≈ 15.2 µM) | 0.25 (≈ 0.474 µM) | < 0.0625 | – | – | – | –
4 | C[C@@H](c1ncncc1F)[C@](O)(Cn1cncn1)c1ccc(F)cc1F [VOC, voriconazole] | < 0.008 | < 0.008 | 0.0625 (≈ 0.179 µM) | 0.125 (≈ 0.358 µM) | – | – | – | – | – | – | – | 0.06 (≈ 0.172 µM) | – | –
5 | C[C@@H]1[C@H](O)[C@@H](C)/C=C/C=C/C=C/C=C/C=C/C=C/C=C/[C@H](O[C@@H]2O[C@H](C)[C@@H](O)[C@H](N)[C@@H]2O)C[C@@H]2O[C@](O)(C[C@@H](O)C[C@@H](O)[C@H](O)CC[C@@H](O)C[C@@H](O)CC(=O)O[C@H]1C)C[C@H](O)[C@H]2C(=O)O [AmB, amphotericin B] | – | – | – | – | – | – | – | – | – | – | – | – | 26.8 | 100
